Key:
Aspergillus flavus [1] = test: Antifungal activity against Aspergillus flavus assessed as mycelial growth at 60 uL after 4 to 12 days by agar disk diffusion method relative to untreated control; type: functional
Outline: (§1)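 Aspergillus flavus, isolated from feeds, was grown on PDA plates seeded with 6 mm mycelial plugs from 10-day cultures. Three paper disks per dish carried either 60 µL pure essential oil or 60, 40 or 20 µL of single major oil constituents. Plates were sealed and incubated in the dark at 22 °C. Average colony diameter was read at 4, 8 and 12 days against water-impregnated disk controls.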

Aspergillus flavus [2] = test: Antifungal activity against Aspergillus flavus assessed as mycelial growth at 20 uL after 4 to 12 days by agar disk diffusion method relative to untreated control; type: functional; outline: as §1

| Compound | Activity (Aspergillus flavus [1]) [%] | Activity (Aspergillus flavus [2]) [%] |
| --- | --- | --- |
| CC1=CC[C@H](C(C)C)C=C1 [ALPHA-PHELLANDRENE] | 0 | 0 |
| CC1=CC=C(C(C)C)CC1 [ALPHA-TERPINENE] | 0 | 0 |
| CC1=CC[C@@H](C(C)(C)O)CC1 [ALPHA-TERPINEOL] | 100 | 100 |
| CC1=CCC(C(C)C)=CC1 [GAMMA-TERPINENE] | 0 | 0 |
| CC1=CCC(O)(C(C)C)CC1 (configuration not stated) [TERPINEOL] | 100 | 100 |
| CC1=CCC(=C(C)C)CC1 [TERPINOLENE] | 0 | 0 |

— ChEMBL document CHEMBL3046752, “Characterization of the volatile constituents in the essential oil of Pistacia lentiscus L. from different origins and its antifungal and antioxidant activity” (2007)
